Results published in publication PMC6358270 (Toxicological Sciences, 2018).
“Also recorded” adds a separate entry of the source. Read-outs that look alike come from different tables or passages of the source.

Experiments:
[1] = tested on: HepG2 cells; settings: ref Otieno et al., 2018, cited from earlier work; for effect on OCR / basal respiration: HepG2 cells
[2] = ref Wolenski et al., 2017; cited from earlier work
[3] = tested on: primary human hepatocytes; settings: ref Wolenski et al., 2017; cited from earlier work
[4] = tested on: patients with T2D; settings: Phase II clinical trials, ref Kaku et al., 2015; cited from earlier work
[5] = rat; ref unpublished data; cited from earlier work
[6] = biological target: human BSEP ABC transporter (Homo sapiens, UniProt O95342); assay: BSEP vesicular transport inhibition Ki determination assay; assay type: biochemical
Chain of human BSEP ABC transporter (O95342 whole entry): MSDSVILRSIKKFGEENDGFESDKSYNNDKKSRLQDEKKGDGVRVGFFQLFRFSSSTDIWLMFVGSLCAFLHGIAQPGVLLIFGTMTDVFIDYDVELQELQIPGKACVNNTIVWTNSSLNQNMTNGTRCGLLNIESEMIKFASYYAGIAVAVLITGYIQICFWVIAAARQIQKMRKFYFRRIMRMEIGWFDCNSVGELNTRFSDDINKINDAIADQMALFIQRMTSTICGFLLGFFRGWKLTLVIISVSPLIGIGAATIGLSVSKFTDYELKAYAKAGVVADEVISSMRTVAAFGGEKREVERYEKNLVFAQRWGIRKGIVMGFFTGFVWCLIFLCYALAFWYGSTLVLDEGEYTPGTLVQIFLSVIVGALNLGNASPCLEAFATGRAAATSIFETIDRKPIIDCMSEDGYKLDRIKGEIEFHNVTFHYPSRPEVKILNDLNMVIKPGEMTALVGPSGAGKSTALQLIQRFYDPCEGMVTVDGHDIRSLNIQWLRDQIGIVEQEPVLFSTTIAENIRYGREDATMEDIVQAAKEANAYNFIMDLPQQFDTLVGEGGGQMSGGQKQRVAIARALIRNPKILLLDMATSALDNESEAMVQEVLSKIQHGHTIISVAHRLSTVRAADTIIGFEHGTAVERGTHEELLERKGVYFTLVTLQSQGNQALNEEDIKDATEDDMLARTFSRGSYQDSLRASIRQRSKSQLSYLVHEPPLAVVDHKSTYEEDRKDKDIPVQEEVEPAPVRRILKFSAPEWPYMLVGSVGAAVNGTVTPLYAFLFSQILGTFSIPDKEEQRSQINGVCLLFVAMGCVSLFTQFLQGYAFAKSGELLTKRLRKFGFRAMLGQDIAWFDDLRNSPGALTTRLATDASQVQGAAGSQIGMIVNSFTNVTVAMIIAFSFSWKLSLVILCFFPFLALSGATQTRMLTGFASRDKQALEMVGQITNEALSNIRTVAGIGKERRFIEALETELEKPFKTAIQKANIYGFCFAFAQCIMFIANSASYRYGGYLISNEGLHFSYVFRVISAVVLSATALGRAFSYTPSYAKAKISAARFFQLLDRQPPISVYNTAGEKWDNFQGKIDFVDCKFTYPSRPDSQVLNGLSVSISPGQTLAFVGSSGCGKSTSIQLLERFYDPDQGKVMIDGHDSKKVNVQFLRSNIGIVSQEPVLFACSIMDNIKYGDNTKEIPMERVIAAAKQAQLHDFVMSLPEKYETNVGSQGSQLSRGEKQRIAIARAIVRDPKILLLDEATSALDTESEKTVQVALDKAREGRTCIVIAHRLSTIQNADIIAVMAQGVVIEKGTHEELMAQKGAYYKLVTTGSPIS
Summary of the method: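 Inside-out membrane vesicles expressing BSEP. Transporter-specific taurocholate accumulation was measured across a range of test compound concentrations.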

[7] = biological target: T1, human NTCP (Homo sapiens, UniProt Q14973); assay: NTCP uptake transporter inhibition Ki determination in CHO cells; assay type: cell-based; settings: based on alpha >> 1, increasing Km, nearly constant Vmax
T1 sequence (Q14973 1-349): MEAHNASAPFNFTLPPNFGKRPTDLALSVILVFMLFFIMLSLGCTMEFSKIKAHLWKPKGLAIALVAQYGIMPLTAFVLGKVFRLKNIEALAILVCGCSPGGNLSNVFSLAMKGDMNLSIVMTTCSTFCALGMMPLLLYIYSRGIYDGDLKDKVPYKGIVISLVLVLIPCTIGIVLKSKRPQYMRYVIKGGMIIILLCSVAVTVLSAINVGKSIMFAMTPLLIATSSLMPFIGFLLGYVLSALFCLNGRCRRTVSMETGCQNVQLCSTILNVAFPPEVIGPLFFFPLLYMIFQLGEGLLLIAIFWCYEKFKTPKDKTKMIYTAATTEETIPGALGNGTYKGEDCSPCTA

[8] = tested on: HepG2 cells; assay: In vitro ROS assay; assay type: cell-based, human; settings: nominal media concentrations up to 200 μM, 1 h or 24 h
[9] = tested on: TAK-875-treated patients; settings: cited from earlier work; for patients with ALT elevations > 3× ULN: clinical

mode of NTCP inhibition [7]	ROS production / oxidative stress (DHE fluorescence) [8]	Structure (SMILES)	effect on OCR / basal respiration [1]	effects on mitochondria [1]	compound-induced oxidative stress [2]	effect on oxygen consumption rate (OCR) [3]	effect on blood glucose levels and HbA1c [4]	concentration in liver versus plasma [5]	Ki [6] [µM]	mode of BSEP inhibition ([6]; based on alpha value, Km and Vmax trends)	BSEP alpha constant for inhibition ([6]; mixed-type inhibition model)	cases of serious liver injury, incidence ([9]; clinical trials, ref Marcinak et al., 2018) [%]	patients with ALT elevations > 3× ULN ([9]; daily doses of 200 mg, ref unpublished data) [%]	patients with ALT elevations > 3× ULN ([9]; daily doses ranging from 25 to 50 mg, ref Marcinak et al., 2018) [%]	cases of serious liver injury ([9]; in 9139 TAK-875-treated patients, ref Marcinak et al., 2018) [cases]
		Cc1cc(OCCCS(C)(=O)=O)cc(C)c1-c1cccc(COc2ccc3c(c2)OC[C@H]3CC(=O)O[C@@H]2O[C@H](C(=O)O)[C@@H](O)[C@H](O)[C@H]2O)c1 [TAK-875-Glu]	no effect on basal respiration	negligible effects on mitochondria	no evidence of compound-induced oxidative stress was detected; also recorded: not found to be inducers of oxidative stress	reduce the oxygen consumption rate (OCR) in a dose-dependent manner									
competitive	not observed	Cc1cc(OCCCS(C)(=O)=O)cc(C)c1-c1cccc(COc2ccc3c(c2)OC[C@H]3CC(=O)O)c1 [TAK-875, fasiglifam]	dose-dependent reduction in OCR		no evidence of compound-induced oxidative stress was detected; also recorded: not found to be inducers of oxidative stress	reduce the oxygen consumption rate (OCR) in a dose-dependent manner	lowered blood glucose levels and glycated hemoglobin (HbA1c)	roughly equivalent	17.2	mixed	2.172	0.03	4.0	2.8	3
